The nature of data set [1]: folding enthalpy; higher = less favourable; fluorescence melt of hairpins on a sequencing array, two-state fit. The note with it: sodium 0.088 M. In outline:
(§1)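 In 50 mM Na-HEPES pH 8.0 containing 25 mM NaCl, hairpins from the library on a sequenced MiSeq flow cell were imaged for Cy3 fluorescence at 2.5 °C steps up to 60 °C, with Cy3 and quencher oligos annealed. After normalisation to pre-quench Cy3 and to control constructs, two-state fits with bootstrapping gave melting temperature and folding enthalpy. Four replicates were combined by inverse-variance weighting, and fitted temperatures were shifted up by 9.35 °C to match UV melts.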

Data set [2] is described as follows: melting temperature; fluorescence melt of hairpins on a sequencing array, two-state fit, raised by 9.35 °C to match UV melts. The note with it: sodium 0.088 M. The essentials: as §1

Consider GGACTGGCGAAAGCCTCC (((..(((....)))))), for which, in data set [1], the folding enthalpy was -9.14 kcal/mol. For the same sequence, the Tm in data set [2] stood at 31.6 °C.

With GGACTGGGAAACCGGTCC ((((.((....)).)))), in data set [1], the folding enthalpy was -39.9 kcal/mol. For the same sequence, the Tm in data set [2] amounted to 58.6 °C.

As for GGACTGGGAAACTGGTCC ((((..(....)..)))), in data set [1], the folding enthalpy was -25 kcal/mol. For the same sequence, the Tm in data set [2] was determined as 45.5 °C.

As to GGACTTCGAAAGAATCC (((.(((....)))))), the folding enthalpy in data set [1] was -21.7 kcal/mol. In data set [2], the Tm amounted to 35.2 °C.

As to GGACTTCGAAAGAATTCC (((.(((....))).))), the folding enthalpy in data set [1] is -31.9 kcal/mol. In data set [2], the Tm is 36.8 °C.

In the case of GGACTTGGAAACAAGTCC (((((((....))))))), the folding enthalpy in data set [1] was -51.1 kcal/mol. Moreover, the Tm in data set [2] came to 64.7 °C.

Take GGACTTGGAAACGAGTCC (((((.(....).))))): the folding enthalpy in data set [1] is -39.4 kcal/mol. Besides, the Tm in data set [2] is 52.4 °C.

As to GGAGAAGGAAACTCCTCC ((((.((....)).)))), the folding enthalpy in data set [1] is -22.6 kcal/mol. Besides, the Tm in data set [2] came to 36 °C.

As to GGAGACGAAAGTCCATCC ((((((....)))..))), the folding enthalpy in data set [1] is -10.1 kcal/mol. Further, the Tm in data set [2] is 30.3 °C.

Turning to GGAGAGCGAAAGCTTTCC (((.(((....))).))), the folding enthalpy in data set [1] is -31.6 kcal/mol. For the same sequence, the Tm in data set [2] was determined as 53.6 °C.

On to GGAGAGGAAACTCTCC ((((((....)))))), for which the folding enthalpy in data set [1] is -35.1 kcal/mol. In addition, in data set [2], the Tm was 56.9 °C.

GGAGAGGGAAACCTCTTC (.(((((....))))).): the folding enthalpy in data set [1] was -21.5 kcal/mol. In addition, the Tm in data set [2] was 45.8 °C.

GGAGATCGAAAGATTTCC (((.(((....))).))): the folding enthalpy in data set [1] was -33 kcal/mol. Besides, the Tm in data set [2] came to 46.5 °C.

For the sequence GGAGATTCGAAAGAATCC (((..(((....)))))), in data set [1], the folding enthalpy was -13.3 kcal/mol. Also, the Tm in data set [2] stood at 38.7 °C.

With GGAGCAGGAAACTGCTCC (((((((....))))))), in data set [1], the folding enthalpy is -33.4 kcal/mol. Moreover, in data set [2], the Tm was found to be 69.1 °C.

Turning to GGAGCCGAAAGGCCATCC ((((((....)))..))), the folding enthalpy in data set [1] was -8.68 kcal/mol. Also, in data set [2], the Tm is 31.6 °C.

With GGAGCCGAAAGGCCTTCC ((((((....)))..))), the folding enthalpy in data set [1] is -15.4 kcal/mol. Moreover, the Tm in data set [2] was found to be 46.2 °C.

As for GGAGCCGAAAGGCGGTCC ((((((....)))..))), the folding enthalpy in data set [1] is -9.55 kcal/mol. Moreover, the Tm in data set [2] worked out at 48.1 °C.

GGAGCCGCGAAAGCGTCC (((..(((....)))))): the folding enthalpy in data set [1] is -10.9 kcal/mol. In data set [2], the Tm worked out at 30.7 °C.

On to GGAGCGGGAAACCGTTCC (((.(((....))).))), for which, in data set [1], the folding enthalpy was -38.4 kcal/mol. Besides, in data set [2], the Tm came out at 54.9 °C.

Take GGAGCGGGAAACTGCTCC (((((.(....).))))): the folding enthalpy in data set [1] is -45 kcal/mol. Moreover, in data set [2], the Tm is 60.9 °C.

GGAGCTCGAAAGAGGTCC (((.(((....))).))): the folding enthalpy in data set [1] is -37.8 kcal/mol. For the same sequence, in data set [2], the Tm is 65.9 °C.

As to GGAGCTGGAAACGGTTCC (((.(.(....).).))), the folding enthalpy in data set [1] was -17.5 kcal/mol. In addition, the Tm in data set [2] amounted to 37.6 °C.

As for GGAGGACCGAAAGGTTCC (((..(((....)))))), the folding enthalpy in data set [1] was -12.6 kcal/mol. The Tm in data set [2] was found to be 42.9 °C.

On to GGAGGAGCGAAAGCTTCC (((..(((....)))))), for which, in data set [1], the folding enthalpy is -13.4 kcal/mol. Further, the Tm in data set [2] is 38.6 °C.

Take GGAGGCGAAAGCCCATCC ((((((....)))..))): the folding enthalpy in data set [1] is -9.1 kcal/mol. Further, the Tm in data set [2] is 31.3 °C.

In the case of GGAGGCGAAAGCCCGTCC ((((((....)))..))), the folding enthalpy in data set [1] is -8.99 kcal/mol. The Tm in data set [2] was 39.7 °C.

GGAGGCGAAAGCCGCTCC ((((((....)))..))): the folding enthalpy in data set [1] is -9.69 kcal/mol. The Tm in data set [2] is 49.2 °C.

Consider GGAGGCGAAAGCCTTTCC ((((((....)))..))), for which, in data set [1], the folding enthalpy is -10.3 kcal/mol. Further, the Tm in data set [2] stood at 32.4 °C.

In the case of GGAGGCGCGAAAGCGTCC (((..(((....)))))), the folding enthalpy in data set [1] was -8.65 kcal/mol. The Tm in data set [2] was determined as 47 °C.

The record behind these values is the array DNA melting data of Ke et al. (doi:10.1101/2024.01.08.574731).
